This is an account of results in ChEMBL document CHEMBL3596186, “Synthesis and biological evaluation of diarylthiazole derivatives as antimitotic and antivascular agents with potent antitumor activity” (Bioorg Med Chem, 2015).

SMILES strings stand for the structures. pIC50: −log10 of the molar value. Active and inactive are the calls of the source. The calls are words filed in the database; no cut-off is given here.

Data set [1] concerns Mus musculus. Briefly: Toxicity in Balb/c athymic nude mouse xenografted with human SKOV3 cells assessed as loss in body weight at 10 mg/kg, ip administered daily. In kind it is organism-based, SK-OV-3. Conditions: in vivo. The essentials: (§1)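 Female Balb/C athymic nude mice, 5-6 weeks old, bearing s.c. right-flank xenografts (cells in HBSS). Once tumors averaged 100 mm3, animals were randomized into groups of 6 and dosed i.p. once daily. Body weight was recorded every two days during treatment.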
For orientation: A xenograft is tissue or cells of one species grown in another, often human tumour cells in immunodeficient mice.

For data set [2], the system named is HCT-116. Briefly: Antitumor activity against human HCT116 cells xenografted in Balb/c athymic nude mouse assessed as tumor growth inhibition at 10 mg/kg, ip administered daily after 42 days. The class given is functional. The settings on record: HCT-116, ip, 1008 h, read-out: TGI. Put shortly:
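Female Balb/C athymic nude mice, 5-6 weeks old, given s.c. tumor cells in HBSS into the right flank. Once tumors averaged 100 mm3, animals were randomized into groups of 6 and given daily i.p. injections. Tumor volume (π/6 × length × width²) was measured every two days. Inhibition = (1 − treated/control tumor weight) × 100%, taken at day 42.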

Data set [3] deals with Mus musculus. As to the kind of experiment: Toxicity in Balb/c athymic nude mouse xenografted with human HCT116 cells assessed as loss in body weight at 10 mg/kg, ip administered daily. The settings on record: in vivo. In kind it is organism-based, HCT-116. Put shortly:
as §1

The test system of data set [4] is MCF7. Briefly: Resistance ratio, ratio of IC50 for human doxorubicin-resistant MCF7 cells to IC50 for human MCF7 cells. The class given is functional. The essentials:
(§2)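 MTT assay: log-phase cells at 40,000-50,000 cells/mL in RPMI-1640 with 10% FBS, exposed to graded concentrations for 48 h, then MTT 3 h, DMSO solubilization, absorbance at 570 nm. IC50 from growth versus untreated control, at least three independent experiments. Ratio = resistant-line IC50 / parental-line IC50.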

In the next data set the target is Tubulin (Homo sapiens) (UniProt P68371+Q9H4B7+P0DPH7+P68366+Q13509+Q71U36+P04350+Q3ZCM7+P07437+P68363+Q9BQE3+Q6PEY2+Q13885+Q9BVA1+Q9BUF5). Briefly: Binding affinity to tubulin in human HepG2 cells at 5 uM after 4 hrs by EBI competition assay. The class given is cell-based. The essentials: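 HepG2 cells seeded at 500,000 cells/well, allowed to adhere, then treated with compound for 4 h. EBI added at 100 µM for 1.5 h. Cell extracts (about 20 µg protein) run on 10% SDS-PAGE, blotted to PVDF, probed with anti-β-tubulin, detected by ECL with GAPDH as loading control. Read-out is loss of the faster-migrating β-tubulin–EBI adduct band.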

Data set [5] is described as follows: Antiproliferative activity against human A2780S cells after 48 hrs by MTT assay. The class given is functional, cell-based. The settings on record: A2780, 48 h. Put shortly: (§3)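 HCT116, HepG2, SMMC-7721, SK-OV-3 and A2780s grown in DMEM; A549 and MCF-7 in RPMI-1640; all with 10% FBS and penicillin/streptomycin at 37 °C, 5% CO2. Log-phase cells at 40,000-50,000 cells/mL treated with graded concentrations for 48 h. MTT 3 h, DMSO solubilization, A570. IC50 from percent growth versus untreated control; mean ± SEM of ≥3 independent dose-response experiments.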

For data set [6], the system named is HCT-116. As to the kind of experiment: Antiproliferative activity against human HCT116 cells after 48 hrs by MTT assay. Conditions: HCT-116, 48 h. In kind it is functional, cell-based. The essentials: as §3
In general terms: Tetrazolium assays rely on reduction of a dye to a coloured formazan, in cell work by metabolically active cells.

For the next data set, the system named is HepG2. As to the kind of experiment: Antiproliferative activity against human HepG2 cells after 48 hrs by MTT assay. The class given is functional, cell-based. Conditions: HepG2, 48 h. The essentials: as §3
Data set [7] has as its system MCF7. Briefly: Antiproliferative activity against human MCF7 cells after 48 hrs by MTT assay. Conditions: MCF7, 48 h. The class given is functional, cell-based. The essentials: as §3
The subject of another data set is SK-OV-3. Briefly: Antiproliferative activity against human SKOV3 cells after 48 hrs by MTT assay. The class given is functional, cell-based. Conditions: SK-OV-3, 48 h. Put shortly: as §3
Data set [8] in a line: Antiproliferative activity against human doxorubicin-resistant MCF7 cells after 48 hrs by MTT assay. In kind it is functional, cell-based. Conditions: MCF7, 48 h. The essentials: (§4)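 MCF-7/ADR (doxorubicin-resistant) and A549/T (taxol-resistant) cells in RPMI-1640 with 10% FBS and penicillin/streptomycin. Log-phase cells at 40,000-50,000 cells/mL exposed to graded concentrations for 48 h. MTT 3 h, DMSO solubilization, absorbance 570 nm. IC50 from percent growth versus untreated control; mean ± SEM of ≥3 independent experiments.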

For data set [9], the system named is A549. As to the kind of experiment: Resistance ratio, ratio of IC50 for human taxol-resistant A549 cells to IC50 for human A549 cells. The class given is functional. Put shortly:
as §2

The nature of data set [10]: Antiproliferative activity against human […] cells after 48 hrs by MTT assay. In kind it is functional, cell-based. The essentials:
as §3

Data set [11] can be described thus: Antiproliferative activity against human HCC827 cells after 48 hrs by MTT assay. In kind it is functional, cell-based. Conditions: HCC827, 48 h.
Data set [12] deals with NCI-H1975. As to the kind of experiment: Antiproliferative activity against human gefitinib-resistant NCI-H1975 cells after 48 hrs by MTT assay. The class given is functional, cell-based. The settings on record: NCI-H1975, 48 h.
For data set [13], the system named is A549. As to the kind of experiment: Antiproliferative activity against human taxol-resistant A549 cells after 48 hrs by MTT assay. In kind it is functional, cell-based. Conditions: A549, 48 h. Put shortly:
as §4

For data set [14], the system named is NCI-H1975. Briefly: Resistance ratio, ratio of IC50 for human gefitinib-resistant NCI-H1975 cells to IC50 for human HCC827 cells. The class given is functional.
Data set [15] has as its system A549. As to the kind of experiment: Antiproliferative activity against human A549 cells after 48 hrs by MTT assay. In kind it is functional, cell-based. Conditions: A549, 48 h. The essentials:
as §3

Data set [16] in a line: Inhibition of pig microtubule polymerization after 30 mins by turbidimetric assay. More on the design: species or system Sus scrofa. Put shortly: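 Porcine-brain MAP-rich tubulin at 3 mg/mL preincubated 30 min at 4 °C in 0.1 M PIPES pH 6.9, 2 mM MgCl2, 0.5 mM EGTA. Compounds added 2 min before the run, then 1 mM GTP. Turbidity followed kinetically at 340 nm at 37 °C; assembly IC50 derived by Hamel's method.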

On to `O=c1[nH]cc(F)c(=O)[nH]1` [FLUOROURACIL], for which the Activity result in the data set on Mus musculus [1] and with Mus musculus [3] was “Toxic” throughout. Further, the inhibition in vivo at 10 mg/kg with HCT-116 [2] worked out at 37.3%.
Turning to `CCNC(=O)Nc1nc(-c2ccc(OCC)cc2)c(-c2cc(OC)c(OC)c(OC)c2)s1`, the figures for the “Ratio IC50” value in the data set with MCF7 [4], in the data set with A549 [9] and with NCI-H1975 [14] were 1.7, 0.64 and 0.35, respectively. The outcome on Tubulin (Homo sapiens) was inactive. In addition, the pIC50 in [5] was 8.89; with HCT-116 [6] it was 7.66; with HepG2 it was 7.51; in the data set on MCF7 [7], 6.38; with SK-OV-3 it was 7.53; in data set [8], 6.14. The pIC50 was 7.97 in [10]; 6.21 in [11]; 6.66 in the data set with NCI-H1975 [12]; 6.85 in the data set with A549 [13]; 6.99 with A549 [15]; 5.41 in [16].

What is called pIC50 is the negative decadic logarithm of the IC50, by convention in mol/L. Low values mean a large IC50, high ones a small IC50.
